The nature of this data set: Toxicity liver stage against HepG2, at 10uM. Type of data set: cell-based. The settings on record: human, HepG2-A16-CD81EGFP cells; read-out: INHIBITION
More on the design: test concentration 10 uM, cell line HepG2-A16-CD81EGFP. In a few lines:
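Uninfected HepG2-A16-CD81EGFP cells, 3 × 10^3 per well, 1536-well, plated on prespotted compound at 10 μM final, parasite-free screening media added to match infected plates; puromycin 10 μM positive, DMSO 0.5% negative; run in parallel with 48 h PbLuc assay at 37 °C, 5% CO2; viability by CellTiter-Glo luminescence, normalized to controls.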

`CC(C)c1noc(CN2CCN(C(=O)c3ccncc3F)CC2)n1`: the cytotoxicity at 10 µM was -10.9%.
With `COc1ccc(F)cc1C(=O)N1CCC2(CCC(=O)N(C(C)C)C2)CC1`, the cytotoxicity at 10 µM was -4.75%.
Consider `CC(C)(C)N1CC(C(=O)N2CCN(CCn3cncn3)CC2)CC1=O` (stereo not given), for which the cytotoxicity at 10 µM is -5.14%.
`COc1ccc(C[C@H]2CN(C(=O)c3ccncc3)CC[C@@H]2OC)cc1`: the cytotoxicity at 10 µM was 5.75%.
Regarding `CC(C)CCNC(=O)c1ccc2c(=O)n(-c3ccccc3)cnc2c1`, the cytotoxicity at 10 µM is -4.65%.
Regarding `CN(C)C(=O)C1(CCCc2ccccn2)CCN1Cc1nccn1C` (stereo not given), the cytotoxicity at 10 µM came to 8.08%.
For `Cc1cc(CN(C)C(=O)c2cccc(CCC(C)(C)O)c2)no1`, the cytotoxicity at 10 µM was -2.02%.
For `Cc1cccc(C(=O)NC(C(=O)NCc2ccc(O)nc2)C(C)C)c1` (stereo not given), the cytotoxicity at 10 µM was -7.81%.
In the case of `COC(=O)c1cccc(CNC(=O)CC(F)(F)F)c1`, the cytotoxicity at 10 µM came out at 17.4%.
On to `COc1cccc(CC(C)NCC(=O)Nc2ccccc2C)c1` (stereo not given), for which the cytotoxicity at 10 µM was -1.62%.
In the case of `CN(Cc1cccnc1)CC1CC12CCN(c1nncs1)CC2` (stereo not given) it was 9.28%.
Take `CN(C)c1ccc(-c2cccc(-c3ccn(CCCO)n3)c2)nn1`: the cytotoxicity at 10 µM was -3.06%.
On to `CN(C)c1ccc(C(O)CNS(=O)(=O)C2CC2)cc1` (stereo not given), for which the cytotoxicity at 10 µM is -4.99%.
Consider `O=C(CN1CC(n2cccn2)C1)NCCc1ccc(F)cc1`, for which the cytotoxicity at 10 µM is -14.3%.
With `CCc1nc(C)ncc1C(=O)N1CCCC(n2nc(C)nc2C)C1` (stereo not given), the cytotoxicity at 10 µM is -8.47%.
Consider `COCCOc1ccc(S(=O)(=O)Nc2cccc(O)c2F)cc1C`, for which the cytotoxicity at 10 µM was found to be 27.7%.
As for `COCCOCc1cccc(NC(=O)N2CCCC2c2ccncc2)c1` (stereo not given), the cytotoxicity at 10 µM came to 6.79%.
For the compound `CO[C@H]1CC[C@H]2[C@H]1OCCN2C(=O)c1nn(C)c2ccccc12`, the cytotoxicity at 10 µM is 5.33%.
`O=C(NCc1cccnc1)[C@H]1CN2CCC1C[C@@H]2Cn1cc(CO)nn1` (stereo not given in full): the cytotoxicity at 10 µM was -0.843%.
`Cc1nc(C)n(CC(=O)N2CCCC(c3cc4ccccc4cn3)C2)n1` (stereo not given): the cytotoxicity at 10 µM was -22.1%.
As to `Cc1cccc(NC(=O)[C@@H]2CCCN2CC(=O)Nc2ccccc2)n1`, the cytotoxicity at 10 µM was determined as 2.45%.
In the case of `O=S(=O)(C1CC1)N1CCc2ncnc(N3CCOCC3)c2CC1` it was -109%; in that of `Cc1cc(CNC(=O)c2ccc(C(C)N3CCCCC3)o2)[nH]n1` (stereo not given), -12.6%; in that of `Cc1n[nH]c(C)c1CCN(C)C(=O)c1ccc(CCC(C)(C)O)cc1`, 6.15%.
In the case of `CN(C)CCNCC1COCc2c(-c3ccnn3C)nnn2C1` (stereo not given), the cytotoxicity at 10 µM was -99.9%.
For the compound `CCC(N)C(=O)N1CCC(OCc2ccc(Cl)c(Cl)c2)CC1` (stereo not given), the cytotoxicity at 10 µM is -12%.
In the case of `Cc1cc(NC(=O)NCc2nncn2C)ccc1OC(C)C`, the cytotoxicity at 10 µM is 6.23%.
On to `CC(C)Cc1ncc(CNc2cnccc2CO)s1`, for which the cytotoxicity at 10 µM is -6.53%.
In the case of `CS(=O)(=O)NC1CCCN(c2ccc(C#N)cn2)C1` (stereo not given) it was -12.7%; in that of `Cc1cc(CN(C)C(C(=O)O)c2ccc(C(C)(C)C)cc2)on1` (stereo not given), -6.36%; in that of `CC[C@@H]1N(C)CCC[C@]12CCC(=O)N2Cc1ccncc1`, 3.67%.
In the case of `CN1CC(c2ccccc2)CC12CCN(C(=O)c1ccncc1)CC2` (stereo not given) it was -7.96%; in that of `CC(=O)N1Cc2ccccc2C[C@H]1C(=O)N(C)CCc1ccccn1`, -3.27%; in that of `Cc1nnc2n1CC(CNCc1nc(-c3cccs3)no1)CC2` (stereo not given), 10.1%.
In the case of `CCc1noc(CNc2c(F)cccc2-n2cccn2)n1`, the cytotoxicity at 10 µM was -5.14%.
On to `COCC(=O)N1Cc2cn(C)nc2C(COc2cccnc2)C1` (stereo not given), for which the cytotoxicity at 10 µM was -11%.
With `O=C(CCNC(=O)C1CCCC1)NCc1ccccc1Cn1ccnc1`, the cytotoxicity at 10 µM was -2.74%.
In the case of `COc1cccc(S(=O)(=O)N2C[C@@H](O)[C@H](N(C)C)C2)c1` it was 5.76%; in that of `COCCNC(=O)[C@@H]1CN(c2cc(OC)ncn2)C[C@H]2OCC[C@H]21`, -3.06%.
Turning to `CNc1nc(CNC(=O)Nc2cccc(CSC)c2)cs1`, the cytotoxicity at 10 µM was -3.01%.
In the case of `Cc1ccc2oc(=O)n(CC(=O)N3CCC4(CC3)CN(C)C(=O)O4)c2c1` it was -13.8%; in that of `CN1CCCC(C(=O)N2CCC(Oc3ccccn3)CC2)C1` (stereo not given), -5.15%; in that of `O=C(CCn1cc(Cl)cn1)N1CCN(CC2CC2)[C@@H]2CS(=O)(=O)C[C@@H]21`, 2.28%.
With `Fc1ccc(-c2nnc(CN3CCCC3Cn3cccn3)o2)cc1` (stereo not given), the cytotoxicity at 10 µM is -5.65%.
With `COc1cc(C)ccc1OCCC(=O)N1CCC(C(N)=O)C1` (stereo not given), the cytotoxicity at 10 µM was determined as 6.31%.
With `CCN1CC(C(=O)N2CCc3cc(C(=O)N(C)C)n(C)c3C2)CCC1=O` (stereo not given), the cytotoxicity at 10 µM was -48.1%.
In the case of `O=C1CC(N2CCN(c3ccc(F)cc3)CC2)C(=O)N1Cc1cccs1` (stereo not given) it was -0.31%; in that of `CC(NC(=O)NC1CCN(Cc2ccccn2)CC1)c1ccco1` (stereo not given), 13.9%; in that of `CN1CC(Nc2nc3c(cnn3C(C)(C)C)c(=O)[nH]2)CCC1=O` (stereo not given), -4.26%.
In the case of `N#Cc1ccc(CN2CCN(C(=O)C3CCC3)[C@@H]3CS(=O)(=O)C[C@@H]32)cc1` it was -9.78%; in that of `CCCc1nc(C(C)(C)NC(=O)C2CC(=O)N(CC)C2)no1` (stereo not given), 3.51%; in that of `Cc1ncc(Cl)c(C(=O)N2CC(=O)N(C)c3ccccc32)n1`, 5.35%.
For the compound `CCn1ncc2c1CCCC2NCc1ccc(OC)c(C)c1` (stereo not given), the cytotoxicity at 10 µM was -8%.
With `Cn1cc(-c2cnc3n2CCC32CCN(S(=O)(=O)C3CC3)CC2)cn1`, the cytotoxicity at 10 µM is -139%.
For the compound `Cc1nc(NC(=O)N(C)Cc2ccsc2)nn1C`, the cytotoxicity at 10 µM is 1.81%.
Turning to `CC(C)N1CCCC(C(=O)N(C)CCCc2cnn(C)c2)C1` (stereo not given), the cytotoxicity at 10 µM was -8.03%.
Turning to `Cc1noc2nc(C3CC3)c(Cl)c(C(=O)O)c12`, the cytotoxicity at 10 µM was -1.25%.
Turning to `COc1ccc(C(=O)N2CC(=O)N(Cc3cccs3)CC(O)C2)cc1` (stereo not given), the cytotoxicity at 10 µM came out at 4.43%.
In the case of `Cc1cnc(N2Cc3cnn(Cc4ccc(F)cc4)c3C2)nc1N(C)C` it was 6.02%; in that of `CSc1ccc(NCC(=O)NC(=O)NCC(F)(F)F)cc1F`, -7.91%; in that of `Cc1nc(C2CCCN(C(=O)c3ccc(Cn4cccn4)o3)C2)no1` (stereo not given), -6.38%.
On to `COc1ccc(C)cc1C(=O)NC1(C#N)CCOCC1`, for which the cytotoxicity at 10 µM was 1.98%.
In the case of `CSc1ccccc1NC(=O)c1ccc(N2CCOCC2)nn1`, the cytotoxicity at 10 µM was 0.951%.
With `CCCc1noc(CCC(=O)N2CCCC(n3ccnc3C)C2)n1` (stereo not given), the cytotoxicity at 10 µM is -4.39%.
Take `Cc1nn(C)c(C)c1C(C(=O)O)N1CCc2ccccc2C1` (stereo not given): the cytotoxicity at 10 µM was -0.492%.
As for `Cn1cnc2c1CCN(CC(O)c1ccc3c(c1)OCCO3)C2` (stereo not given), the cytotoxicity at 10 µM was -13.7%.
Take `O=C(c1ccon1)N1CCc2ncnc(NCc3cccnc3)c2CC1`: the cytotoxicity at 10 µM is -1.9%.
For `Cc1ccc(C(C(=O)NCCc2nc(C)cc(=O)[nH]2)N(C)C)cc1` (stereo not given), the cytotoxicity at 10 µM was determined as 1.92%.
`O=C1CC2(CCN(CCO)CC2)CN1Cc1cc(F)cc(F)c1`: the cytotoxicity at 10 µM was -15.7%.
On to `Cc1ccc(C(CNCc2cccc3c2OCO3)N2CCOCC2)o1` (stereo not given), for which the cytotoxicity at 10 µM is -38.9%.

These data come from ChEMBL document CHEMBL4513216, “Probing the Open Global Health Chemical Diversity Library for Multistage-Active Starting Points for Next-Generation Antimalarials” (ACS Infect Dis, 2020).
